The source of these data is ChEMBL document CHEMBL1147444, “Antagonists of human CCR5 receptor containing 4-(pyrazolyl)piperidine side chains. Part 1: Discovery and SAR study of 4-pyrazolylpiperidine side chains” (Bioorg Med Chem Lett, 2004).

The target in test [1] is C-C chemokine receptor type 5 (Homo sapiens, UniProt P51681). Put plainly: Inhibitory activity against human CC chemokine receptor 5. In outline:
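Displacement of [125I]-labeled MIP-1α from human CCR5 on CHO cell membranes, described as a GP120-membrane-based assay. IC50 values are averages of triplicate measurements, with a standard compound run to check variability between assays. Single-point lines are percent inhibition at 2 μM.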

The subject of test [2] is Human immunodeficiency virus 1. Put plainly: In vitro antiviral activity against HIV-1 infected HeLa cells. Type of test: functional. The conditions noted are these: Human immunodeficiency virus 1, HeLa. Put shortly: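 Cell-culture HIV-1 infectivity assay in HeLa cells. Read-out is the IC90, with the IC50 given for some entries.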

Chain of C-C chemokine receptor type 5 (P51681 whole entry): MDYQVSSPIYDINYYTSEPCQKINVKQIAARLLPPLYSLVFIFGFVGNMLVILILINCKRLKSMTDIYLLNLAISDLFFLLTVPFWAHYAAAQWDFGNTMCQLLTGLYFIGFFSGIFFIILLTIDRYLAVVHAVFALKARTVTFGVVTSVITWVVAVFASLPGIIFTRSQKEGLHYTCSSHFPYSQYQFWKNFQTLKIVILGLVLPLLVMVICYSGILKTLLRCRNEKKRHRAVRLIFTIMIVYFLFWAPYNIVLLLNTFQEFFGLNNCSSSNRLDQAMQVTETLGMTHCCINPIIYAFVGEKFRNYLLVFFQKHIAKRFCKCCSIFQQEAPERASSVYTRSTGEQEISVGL

In general, IC50 refers to the midpoint of a concentration-inhibition curve. Low values mean higher potency, high ones lower potency. On to `CCn1ncc(C(=O)c2ccccc2)c1C1CCN(C[C@H]2CN([C@@H](C(=O)O)C3CCCCC3)C[C@@H]2c2ccccc2)CC1`, for which half-maximal inhibition in test [1] (IC50) required 23 nM.

`CC(C)(c1ccccc1)c1cn[nH]c1C1CCN(C[C@H]2CN([C@@H](C(=O)O)C3CCCCC3)C[C@@H]2c2ccccc2)CC1`: the IC50 in test [1] is 11.5 nM.

For orientation: IC90 means the point of the concentration-response curve where the effect stands at 90%. A higher IC90 goes with a need for much substance. For the molecule `CCn1cc(CCc2ccccc2)c(C2CCN(C[C@H]3CN([C@@H](C(=O)O)C4CCCCC4)C[C@@H]3c3ccccc3)CC2)n1`, in test [1], the IC50 came to 2.3 nM. In addition, the IC90 in test [2] is 300 nM.

For `O=C(O)[C@@H](C1CCCCC1)N1C[C@H](CN2CCC(c3n[nH]cc3C(F)(F)c3ccccc3)CC2)[C@@H](c2ccccc2)C1`, the IC50 in test [1] stood at 2.1 nM. In test [2], the IC90 was found to be 300 nM.

`CCn1ncc(C(C)(C)c2ccccc2)c1C1CCN(C[C@H]2CN([C@@H](C(=O)O)C3CCCCC3)C[C@@H]2c2ccccc2)CC1`: half-maximal inhibition in test [1] (IC50) was put at 6.9 nM. In addition, the IC90 in test [2] amounted to 300 nM.

`CCn1nc(-c2ccc(CN)cc2)cc1C1CCN(C[C@H]2CN([C@@H](C(=O)O)C3CCCCC3)C[C@@H]2c2ccccc2)CC1` yielded an IC50 in test [1] of 112 nM. This lies in the sub-micromolar range.

In test [1], `O=C(O)Cn1nc(Cc2ccccc2)cc1C1CCN(C[C@H]2CN([C@@H](C(=O)O)C3CCCCC3)C[C@@H]2c2ccccc2)CC1` showed an IC50 of 33 nM.

`O=C(O)[C@@H](C1CCCCC1)N1C[C@H](CN2CCC(c3n[nH]cc3CCc3ccccc3)CC2)[C@@H](c2ccccc2)C1`: in test [1], 1.2 nM corresponded to half-maximal inhibition (IC50). This molecule also returned an IC90 in test [2] of 33 nM.

In test [1], `CCn1cc(Cc2ccccc2)c(C2CCN(C[C@H]3CN([C@@H](C(=O)O)C4CCCCC4)C[C@@H]3c3ccccc3)CC2)n1` registered an IC50 of 20 nM. The same molecule returned a concentration for an effect of 90% (IC90) in test [2] of over 300 nM.

In turn, `CCCn1nc(Cc2ccccc2)cc1C1CCN(C[C@H]2CN([C@@H](C(=O)O)C3CCCCC3)C[C@@H]2c2ccccc2)CC1` came in with an IC50 in test [1] of 4.6 nM. The molecule further showed an IC90 in test [2] of 1.2 nM.

In the case of `Cn1nc(Cc2ccccc2)cc1C1CCN(C[C@H]2CN([C@@H](C(=O)O)C3CCCCC3)C[C@@H]2c2ccccc2)CC1`, the IC50 in test [1] came to 4.2 nM. In addition, the IC90 in test [2] stood at 3.7 nM.

The molecule `O=C(O)[C@@H](C1CCCCC1)N1C[C@H](CN2CCC(c3cc(Cc4ccccc4)nn3CC(F)(F)F)CC2)[C@@H](c2ccccc2)C1` displayed an IC50 in test [1] of 4.8 nM. In test [2], this molecule yielded an IC90 of 33 nM.

In the case of `O=C(O)[C@@H](C1CCCCC1)N1C[C@H](CN2CCC(c3cc(Cc4ccccc4)n[nH]3)CC2)[C@@H](c2ccccc2)C1`, in test [1], half-maximal inhibition (IC50) required 2.2 nM. The IC90 in test [2] worked out at 0.4 nM.

Molecule `O=C(O)[C@@H](C1CCCCC1)N1C[C@H](CN2CCC(c3n[nH]cc3C3(c4ccccc4)CC3)CC2)[C@@H](c2ccccc2)C1` gave an IC50 in test [1] of 4.4 nM. This molecule also gave an IC90 in test [2] of over 300 nM.

`CCn1nc(C2CCN(C[C@H]3CN([C@@H](C(=O)O)C4CCCCC4)C[C@@H]3c3ccccc3)CC2)cc1Cc1ccccc1`: the IC50 in test [1] worked out at 76 nM. Besides, the IC90 in test [2] was over 300 nM.

In test [1], `O=C(O)[C@@H](C1CCCCC1)N1C[C@H](CN2CCC(c3nocc3Cc3ccccc3)CC2)[C@@H](c2ccccc2)C1` displayed an IC50 of 1.2 nM. This molecule also returned an IC90 in test [2] of 3.7 nM.

`CCOC(=O)Cn1nc(Cc2ccccc2)cc1C1CCN(C[C@H]2CN([C@@H](C(=O)O)C3CCCCC3)C[C@@H]2c2ccccc2)CC1` registered an IC50 in test [1] of 9 nM. The 90% effect level in test [2] (IC90) was put at 11 nM.

For the molecule `CCCCn1nc(Cc2ccccc2)cc1C1CCN(C[C@H]2CN([C@@H](C(=O)O)C3CCCCC3)C[C@@H]2c2ccccc2)CC1`, in test [1], the IC50 was 3 nM. The same molecule came in with an IC90 in test [2] of 11 nM.

For the molecule `CCn1ncc(C2(c3ccccc3)CC2)c1C1CCN(C[C@H]2CN([C@@H](C(=O)O)C3CCCCC3)C[C@@H]2c2ccccc2)CC1`, the IC50 in test [1] turned out to be 11 nM. This lies in the double-digit nanomolar range.

`O=C(O)[C@@H](C1CCCCC1)N1C[C@H](CN2CCC(c3[nH]ncc3Cc3ccccc3)CC2)[C@@H](c2ccccc2)C1` yielded an IC50 in test [1] of 4.8 nM. This molecule also yielded an IC90 in test [2] of 100 nM.

Molecule `O=C(c1ccccc1)c1c[nH]nc1C1CCN(C[C@H]2CN([C@@H](C(=O)O)C3CCCCC3)C[C@@H]2c2ccccc2)CC1` had an IC50 in test [1] of 41 nM.
